Screening results as filed in PubChem.
MsrA act – bovine MsrA enzyme activators, primary screen, biochemical, absorbance, HTS | activation, % at 10.6 µM | Methionine sulfoxide reductase A (Bos taurus) | 360,000 compounds, 0.3% hits | purified bovine MsrA, absorbance read-out; in the data active = activation above about 7.5%
MC4R antag cAMP – MC4R antagonists of cAMP signaling, primary screen, cell-based, TR-FRET, antagonist arm of biased-ligand search | Melanocortin receptor 4 (Homo sapiens), P32245 | MC4R-expressing cells, MTII-stimulated cAMP, LANCE TR-FRET | inhibition, % at 6.5 µM | 360,000 compounds, 0.48% hits;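 active = inhibition above its plate's cutoff, the mean of tested wells on that plate plus 3 SD, cut at about 29% in these data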
Target sequence (P32245 whole entry, looked up): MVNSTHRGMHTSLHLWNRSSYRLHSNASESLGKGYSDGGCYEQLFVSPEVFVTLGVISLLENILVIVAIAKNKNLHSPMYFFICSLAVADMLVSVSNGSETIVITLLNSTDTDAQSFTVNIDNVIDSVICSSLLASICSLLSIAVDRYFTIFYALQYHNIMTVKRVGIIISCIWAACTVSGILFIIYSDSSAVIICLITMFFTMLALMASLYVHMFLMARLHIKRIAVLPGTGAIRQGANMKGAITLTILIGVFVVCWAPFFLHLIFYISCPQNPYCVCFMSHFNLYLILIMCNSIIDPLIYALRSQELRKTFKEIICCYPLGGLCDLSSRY
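Assay system: U2OS-MC4R stable cell line; Also added: Melanotan II; Technique: Eu-cAMP/anti-cAMP TR-FRET, emission 671 nm; Times: 30-min compound, 1-h challenge, 1-h detection, room temperature.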
MsrA inh – bovine MsrA enzyme inhibitors, primary screen, biochemical, absorbance, HTS; AID 651718, 2012; inhibition, % at 15.5 µM; purified bovine MsrA, absorbance read-out; 360,000 compounds, 0.75% hits; in the data active = inhibition above about 4.5%
MC4R ag barr – MC4R agonists recruiting beta-arrestin, primary screen, cell-based, luminescence, agonist arm of biased-ligand search; U2OS MC4R beta-arrestin complementation; percent of melanotan II response, DMSO zero; activation, % at 8.9 µM; 360,000 compounds, 0.98% hits; Melanocortin receptor 4 (Homo sapiens), P32245;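 active = activation above a per-plate cutoff, the mean activation of sample wells on that plate plus 3 SD, cut at about 8% in these data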
MC4R barr conf – MC4R beta-arrestin agonists, retest, confirmation, cell-based, luminescence, U2OS | shares compounds with MC4R ag barr | U2OS MC4R beta-arrestin recruitment; scaled DMSO 0%, Melanotan II 100% | activation, % at 8.9 µM | 2,400 compounds, 31% hits;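 active = mean activation across replicates above the hit cutoff set in the earlier primary screen, cut at about 8% in these data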
MOR DOR agonist – agonists of MOR-DOR heterodimerization, counter-screen for MC4R biased agonist project, cell-based, luminescence; shares compounds with MC4R ag barr; U2OS PathHunter beta-arrestin, beta-gal luminescence; percent of deltorphin B response, DMSO zero; activation, % at 9.2 µM; 2,400 compounds, 5.8% hits; AID 602194, 2012;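 active = mean activation across replicates exceeds the hit threshold derived in the earlier primary screen, cut at about 18% in these data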
Numbers stand for hits; i = inactive; nt = not tested or not shown. An excerpt weighted towards active compounds, which were near 2.3% of everything screened.

SMILES	MsrA act	MC4R antag cAMP	MsrA inh	MC4R ag barr	MC4R barr conf	MOR DOR agonist
O=[N+]([O-])c1cc2c(cc1/C=N\NS(=O)(=O)c1ccccc1)OCO2	i	i	i	i	nt	nt
CNc1nc(N/N=C/c2cc3c(cc2[N+](=O)[O-])OCO3)nc(Nc2ccccc2)n1	i	i	i	25	i	i
COc1cccc2cc(CC(=O)c3ccc(C)c(C)c3)c(=O)oc12	i	i	i	i	nt	nt
CCOc1ccc2nc(NC(=O)CS(=O)(=O)c3ccc(C)cc3)sc2c1	i	i	i	11	i	i
O=C(NCC(c1cccs1)N1CCOCC1)C1CCN(S(=O)(=O)c2cccc(C(F)(F)F)c2)CC1 (stereo unspecified)	i	i	i	i	nt	nt
CCOC(=O)Cn1c(=NC(=O)c2nc3ccccc3s2)sc2cc(S(N)(=O)=O)ccc21	i	i	i	12	i	i
Cc1csc(NC(=O)c2ccc3nc[nH]c3c2)n1	i	i	i	i	nt	nt
Cc1ccc(C(=O)N2N=C3c4ccccc4S(=O)(=O)N3[C@H]2N(C)C)cc1	i	i	i	i	nt	nt
Cn1c(SCC(=O)c2ccc3c(c2)Cc2ccccc2-3)nnc1-c1ccccc1	i	i	i	11	9.4	i
COc1cc(NC(=O)c2cc([N+](=O)[O-])ccc2NC(=O)CNCc2ccccn2)cc(OC)c1	i	i	i	i	nt	nt
COc1ccc(NC(=O)NCCCCc2ccccc2)cc1	i	i	i	i	nt	nt
COc1ccc(CNC(=O)C[C@H]2C[C@H](C(=O)N3CCOCC3)[C@@]3(CCC4CCCC4)c4[nH]c5cc(-c6ccco6)ccc5c4CCN3C2=O)cc1OC	i	i	i	i	nt	nt
Oc1ccccc1N=Cc1c(O)ccc2oc3c(c12)CCCC3	i	i	i	14	8.3	i
O=C(COc1ccccc1)Nc1ccc2c(c1)Cc1cc(NC(=O)COc3ccccc3)ccc1-2	i	i	i	i	nt	nt
CC(C)COc1ccc(S(=O)(=O)NNC(=O)c2cc3ccccc3o2)cc1	i	i	i	11.3	11.6	i
COCCn1nnnc1C(c1cccc(C#N)c1)N1CCCCCC1 (stereo unspecified)	i	i	i	i	nt	nt
CC(C)CNS(=O)(=O)c1ccc(CCC(=O)N2CCN(Cc3ccc4c(c3)OCO4)CC2)cc1	i	i	i	i	nt	nt
COc1cccc(OCc2ccc(Cn3nc(NC(=O)NCCc4ccc(OC)c(OC)c4)c4ccccc43)cc2)c1	i	i	i	i	nt	nt
Cc1ccc(OCC(=O)NNC(=O)C2CCN(c3ncccn3)CC2)cc1	i	i	i	i	nt	nt
Cc1ccc(Oc2nnc(-c3ccccc3)cc2C#N)cc1	i	i	i	27.4	i	i
CCOc1cc(C(=O)NC(C)CCc2ccccc2)cc(OCC)c1OCC (stereo unspecified)	i	i	i	14	i	i
O=C(NNC(=S)NC(=O)c1ccccc1)c1cccc([N+](=O)[O-])c1	i	i	i	i	nt	nt
Cc1cccc(/C=N/NC(=O)c2cc(Br)ccc2OCc2ccccc2)n1	i	i	i	13.3	i	i
Cc1cccc2c1nc(-c1ccccc1)n1nnnc21	i	i	i	13	i	i
CNC(=O)COC(=O)c1cccnc1SC	i	i	i	i	nt	nt
SMILES	MsrA act	MC4R antag cAMP	MsrA inh	MC4R ag barr	MC4R barr conf	MOR DOR agonist
CCC1(C)Cc2c(sc3nc(SCC(=O)c4ccccc4)[nH]c(=O)c23)CO1 (stereo unspecified)	i	i	i	12	i	i
Cc1cc(C)nc(N2CCC(C(=O)Nc3cccc(C(F)(F)F)c3)CC2)n1	i	i	i	14.5	i	i
COc1ccc2cc(C(=O)N3CCC(Cc4ccccc4)CC3)[nH]c2c1	i	i	i	10.1	i	i
COc1ccccc1-c1cc(C(=O)Nc2cc(C)nn2-c2ccccc2)no1	i	i	i	9.9	i	i
CS(=O)(=O)N1CCN(c2ccc(NC(=O)c3ccc(-c4ccc(Cl)cc4)o3)cc2)CC1	i	i	i	12	i	i
CC(=O)N1CCC(N(CCN2CCOCC2)C(=S)Nc2cccc(C)c2C)CC1	i	i	i	i	nt	nt
Cc1ccc(C)c(C(=O)OCC(=O)NC(=O)NCc2ccccc2)c1	i	i	i	13	i	i
COc1ccc(S(=O)(=O)N2CCCCC2)cc1NC(=O)C1CC(=O)N(Cc2ccco2)C1 (stereo unspecified)	i	i	i	i	nt	nt
O=C(NC(=S)Nc1ccc2c(c1)OCO2)c1ccc(Cl)cc1	i	i	i	11	i	i
Cc1c(NC(=O)C(=O)/C=C(/O)c2ccccc2)c(=O)n(-c2ccccc2)n1C	i	i	i	i	nt	nt
COCCN(C(=O)c1csnn1)C(C(=O)NC1CCCC1)c1ccc(C)cc1 (stereo unspecified)	i	i	i	i	nt	nt
Cc1ccc(N)c(C(=O)CCCCC(=O)O)c1	i	i	i	i	nt	nt
COc1ccc(NC(=O)c2ccccc2Sc2ccc(NC(C)=O)nc2)cc1	i	i	i	i	nt	nt
O=C(Cc1ccc(Cl)cc1)Nc1ccc(-c2nnc(-c3ccco3)o2)cc1	i	i	i	12.4	13.1	i
Cc1ccc(C2=NN(S(=O)(=O)c3ccccc3)C(c3ccccc3O)C2)cc1 (stereo unspecified)	i	i	i	12	9.7	i
CCN1CC2CCCC3(C1)C(=O)NC1(CCCCC1)N=C23 (stereo unspecified)	i	i	i	i	nt	nt
COc1cc(/C=C2\C(=N)N3N=C(C(C)C)SC3=NC2=O)ccc1OCCOc1ccc(NC(C)=O)cc1	i	i	i	i	nt	nt
COc1ncnc2c1ncn2CCCNCC(c1ccccc1)c1ccccc1	i	i	i	i	nt	nt
CCn1nc(NC(=O)COC)c2cc3cccc(C)c3nc21	i	i	i	i	nt	nt
COCCCNC(=O)c1c(NC(=O)C2COc3ccccc3O2)sc2c1CCCC2 (stereo unspecified)	i	i	i	11	i	i
C/C(O)=C(\C#N)c1nc2ccccc2[nH]1	i	i	i	i	nt	nt
CCOC(=O)C1C(=O)NC(c2ccccc2)=NC1c1cccc(Br)c1 (stereo unspecified)	i	i	i	i	nt	nt
CCOc1ccc(N=c2cc(-c3ccc(OC)cc3)oc3ccccc23)cc1	i	i	i	i	nt	nt
Cc1ccc(S(=O)(=O)Nc2ccc(-c3nc4ccc(C)cc4s3)cc2)cc1	i	i	i	14	15	i
CC(C)(C)c1nn(-c2ccccc2)c2[nH]c(=O)c(CNCc3ccc4c(c3)OCO4)cc12	i	i	i	15.9	13.9	i
N#C/C(=C\c1ccc[nH]1)C(=O)Nc1ccccc1Cl	i	i	i	11.8	i	i
